Converted amounts (≈) assume the structure as drawn.
Tests used:
[1] = tested on: Pseudomonas aeruginosa; assay: Antibacterial activity against quinolone-resistant Pseudomonas aeruginosa PA3060; format: functional
Summary of the method: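 MIC (µg/ml) against quinolone-resistant P. aeruginosa PA-3060, run alongside efflux-competent strains PAO1 and PA-7 and the multi-efflux-pump knockout PA-3919. Some analogs were tested as racemates.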

[2] = tested on: Pseudomonas aeruginosa; assay: Antibacterial activity against Pseudomonas aeruginosa PAO1; format: functional
Summary of the method: (§1)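 MIC in µg/ml against P. aeruginosa strains with fully functioning efflux pumps. PAO1 is wild type and efflux pump competent.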

[3] = tested on: Pseudomonas aeruginosa; assay: Antibacterial activity against Pseudomonas aeruginosa PA7; format: functional; summary of the method: as §1
[4] = molecular target: T1, UDP-3-O-acyl-N-acetylglucosamine deacetylase (Pseudomonas aeruginosa, UniProt B5ATN6); assay: Inhibition of Pseudomonas aeruginosa LpxC
T1 sequence (B5ATN6 whole entry): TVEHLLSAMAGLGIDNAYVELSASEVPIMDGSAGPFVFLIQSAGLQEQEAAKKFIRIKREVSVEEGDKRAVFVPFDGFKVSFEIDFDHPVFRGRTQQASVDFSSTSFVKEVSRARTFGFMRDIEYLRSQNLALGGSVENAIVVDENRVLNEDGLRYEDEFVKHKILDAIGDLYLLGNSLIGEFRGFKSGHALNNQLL

[5] = tested on: Pseudomonas aeruginosa; assay: Antibacterial activity against multi efflux pump knock out Pseudomonas aeruginosa PA3919; format: functional
Summary of the method: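 MIC in µg/ml against P. aeruginosa PA-3919, which lacks multiple efflux pumps. The strain is used to tell whether a compound is a substrate of these pumps.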

[6] = Fraction unbound in human plasma; format: ADME, cell-free
[7] = tested on: Pseudomonas aeruginosa; assay: Antibacterial activity against Pseudomonas aeruginosa; format: functional
[8] = tested on: Acinetobacter baumannii; assay: Antibacterial activity against Acinetobacter baumannii; format: functional
[9] = tested on: Escherichia coli; assay: Antibacterial activity against Escherichia coli; format: functional
[10] = Lipophilicity, log D of the compound at pH 7.4; format: physicochemical; details: buffer
[11] = tested on: Klebsiella pneumoniae; assay: Antibacterial activity against Klebsiella pneumoniae; format: functional

C[C@@](CCn1cc(-c2cccc(Cl)c2Cl)nn1)(C(=O)NO)S(C)(=O)=O
MIC [1]: 4 µg/mL (≈ 9.82 µM)
MIC [2]: 2 µg/mL (≈ 4.91 µM)
MIC [3]: 4 µg/mL (≈ 9.82 µM)
IC50 [4]: 1.95 nM
MIC [5]: < 0.06 µg/mL

Cc1ccc(-c2cn(CC[C@](C)(C(=O)NO)S(C)(=O)=O)nn2)cc1
MIC [1]: 8 µg/mL (≈ 22.7 µM)
MIC [2]: 2 µg/mL (≈ 5.68 µM)
MIC [3]: 4 µg/mL (≈ 11.4 µM)
IC50 [4]: 1.39 nM
MIC [5]: 0.125 µg/mL (≈ 0.355 µM)

Cc1ccc(-c2cc(CCC(C)(C(=O)NO)S(C)(=O)=O)on2)cc1 (racemic)
MIC [1]: 2 µg/mL (≈ 5.68 µM)
MIC [2]: 1 µg/mL (≈ 2.84 µM)
MIC [3]: 2 µg/mL (≈ 5.68 µM)
IC50 [4]: 2.93 nM
MIC [5]: < 0.06 µg/mL

CC(CCc1cc(-c2cccc(Cl)c2Cl)on1)(C(=O)NO)S(C)(=O)=O (racemic)
MIC [1]: 2 µg/mL (≈ 4.91 µM)
IC50 [4]: 2.66 nM
MIC [5]: 0.06 µg/mL (≈ 0.147 µM)

COc1cccc(-c2cc(CC[C@](C)(C(=O)NO)S(C)(=O)=O)on2)c1F
MIC [1]: 8 µg/mL (≈ 20.7 µM)
MIC [2]: 2 µg/mL (≈ 5.18 µM)
MIC [3]: 4 µg/mL (≈ 10.4 µM)
IC50 [4]: 5.32 nM
MIC [5]: < 0.06 µg/mL

C[C@@](CCn1cc(-c2ccccc2)cn1)(C(=O)NO)S(C)(=O)=O
fraction unbound [6]: 0.048
MIC [1]: 2 µg/mL (≈ 5.93 µM)
MIC [2]: 0.5 µg/mL (≈ 1.48 µM)
MIC90 [7]: 4 µg/mL (≈ 11.9 µM)
MIC [3]: 1 µg/mL (≈ 2.96 µM)
MIC90 [8]: > 256 µg/mL
MIC90 [9]: 32 µg/mL (≈ 94.8 µM)
IC50 [4]: 1.61 nM
logD [10]: 1.04
MIC [5]: 0.015 µg/mL (≈ 0.0445 µM)
MIC90 [11]: > 64 µg/mL

CC(CCc1nc(-c2ccccc2)no1)(C(=O)NO)S(C)(=O)=O (racemic)
MIC [1]: > 64 µg/mL
MIC [2]: 16 µg/mL (≈ 47.1 µM)
MIC [3]: 32 µg/mL (≈ 94.3 µM)
IC50 [4]: > 100 nM
MIC [5]: 0.5 µg/mL (≈ 1.47 µM)

C[C@@](CCn1ccc(-c2ccccc2)cc1=O)(C(=O)NO)S(C)(=O)=O
MIC [1]: 2 µg/mL (≈ 5.49 µM)
MIC [3]: 1 µg/mL (≈ 2.74 µM)
logD [10]: 0.8
MIC [5]: 0.06 µg/mL (≈ 0.165 µM)

COc1ccc(-c2cc(CC[C@](C)(C(=O)NO)S(C)(=O)=O)no2)c(F)c1
MIC [1]: 1 µg/mL (≈ 2.59 µM)
MIC [2]: 0.5 µg/mL (≈ 1.29 µM)
MIC [3]: 0.5 µg/mL (≈ 1.29 µM)
IC50 [4]: 2.32 nM
MIC [5]: 0.125 µg/mL (≈ 0.323 µM)

C[C@@](CCn1cc(-c2ccc(F)c(F)c2)nn1)(C(=O)NO)S(C)(=O)=O
MIC [1]: 4 µg/mL (≈ 10.7 µM)
MIC [2]: 4 µg/mL (≈ 10.7 µM)
MIC [3]: 4 µg/mL (≈ 10.7 µM)
IC50 [4]: 1.87 nM
MIC [5]: 0.06 µg/mL (≈ 0.16 µM)

CC(CCc1cnn(-c2ccccc2)c1)(C(=O)NO)S(C)(=O)=O (racemic)
MIC [1]: 64 µg/mL (≈ 190 µM)
MIC [2]: 8 µg/mL (≈ 23.7 µM)
MIC [3]: 32 µg/mL (≈ 94.8 µM)
IC50 [4]: 13.5 nM
MIC [5]: 0.5 µg/mL (≈ 1.48 µM)

CC(CCc1cc(-c2cccc(F)c2F)no1)(C(=O)NO)S(C)(=O)=O (racemic)
MIC [1]: 4 µg/mL (≈ 10.7 µM)
MIC [2]: 2 µg/mL (≈ 5.34 µM)
MIC [3]: 2 µg/mL (≈ 5.34 µM)
IC50 [4]: 6.81 nM
MIC [5]: < 0.06 µg/mL

C[C@@](CCc1cc(-c2ccccc2)on1)(C(=O)NO)S(C)(=O)=O
fraction unbound [6]: 0.016
MIC [1]: 1 µg/mL (≈ 2.96 µM)
MIC [2]: 0.5 µg/mL (≈ 1.48 µM)
MIC90 [7]: 2 µg/mL (≈ 5.91 µM)
MIC [3]: 0.5 µg/mL (≈ 1.48 µM)
MIC90 [8]: > 32 µg/mL
MIC90 [9]: 4 µg/mL (≈ 11.8 µM)
IC50 [4]: 0.511 nM
logD [10]: 1.31
MIC [5]: < 0.06 µg/mL
MIC90 [11]: 32 µg/mL (≈ 94.6 µM)

COc1ccc(-c2cc(CC[C@](C)(C(=O)NO)S(C)(=O)=O)on2)c(F)c1
fraction unbound [6]: 0.072
MIC [1]: 2 µg/mL (≈ 5.18 µM)
MIC [2]: 1 µg/mL (≈ 2.59 µM)
MIC90 [7]: 4 µg/mL (≈ 10.4 µM)
MIC [3]: 2 µg/mL (≈ 5.18 µM)
MIC90 [8]: 32 µg/mL (≈ 82.8 µM)
MIC90 [9]: 4 µg/mL (≈ 10.4 µM)
IC50 [4]: 4.4 nM
logD [10]: 1.23
MIC [5]: < 0.06 µg/mL
MIC90 [11]: 8 µg/mL (≈ 20.7 µM)

CC(CCc1cc(-c2cccc(F)c2)on1)(C(=O)NO)S(C)(=O)=O (racemic)
MIC [1]: 4 µg/mL (≈ 11.2 µM)
IC50 [4]: 6.75 nM
MIC [5]: < 0.06 µg/mL

CC(CCc1nnc(-c2ccccc2)[nH]1)(C(=O)NO)S(C)(=O)=O (racemic)
MIC [1]: > 64 µg/mL
MIC [2]: > 64 µg/mL
MIC [3]: > 64 µg/mL
IC50 [4]: > 100 nM
MIC [5]: 64 µg/mL (≈ 189 µM)

C[C@@](CCn1cc(-c2ccccc2)nn1)(C(=O)NO)S(C)(=O)=O
MIC [1]: 4 µg/mL (≈ 11.8 µM)
MIC [2]: 1 µg/mL (≈ 2.96 µM)
MIC [3]: 2 µg/mL (≈ 5.91 µM)
IC50 [4]: 0.85 nM
MIC [5]: 0.03 µg/mL (≈ 0.0887 µM)

C[C@@](CCn1cc(-c2cccc(F)c2F)nn1)(C(=O)NO)S(C)(=O)=O
MIC [1]: 8 µg/mL (≈ 21.4 µM)
MIC [2]: 4 µg/mL (≈ 10.7 µM)
MIC [3]: 4 µg/mL (≈ 10.7 µM)
IC50 [4]: 8.08 nM
MIC [5]: 0.125 µg/mL (≈ 0.334 µM)

CC(CCn1ncc(-c2ccccc2)n1)(C(=O)NO)S(C)(=O)=O (racemic)
MIC [1]: 64 µg/mL (≈ 189 µM)
MIC [2]: 32 µg/mL (≈ 94.6 µM)
MIC [3]: 32 µg/mL (≈ 94.6 µM)
IC50 [4]: > 100 nM
MIC [5]: 0.5 µg/mL (≈ 1.48 µM)

C[C@@](CCn1cc(-c2ccc(Cl)c(Cl)c2)nn1)(C(=O)NO)S(C)(=O)=O
MIC [1]: 2 µg/mL (≈ 4.91 µM)
MIC [2]: 1 µg/mL (≈ 2.46 µM)
MIC [3]: 2 µg/mL (≈ 4.91 µM)
IC50 [4]: 1.67 nM
MIC [5]: < 0.06 µg/mL

C[C@@](CCn1cc(-c2ccc(Cl)cc2F)nn1)(C(=O)NO)S(C)(=O)=O
MIC [1]: 1 µg/mL (≈ 2.56 µM)
MIC [2]: 0.5 µg/mL (≈ 1.28 µM)
MIC90 [7]: 1 µg/mL (≈ 2.56 µM)
MIC [3]: 1 µg/mL (≈ 2.56 µM)
MIC90 [8]: > 32 µg/mL
MIC90 [9]: 1 µg/mL (≈ 2.56 µM)
IC50 [4]: 0.657 nM
logD [10]: 1.34
MIC [5]: 0.008 µg/mL (≈ 0.0205 µM)
MIC90 [11]: 2 µg/mL (≈ 5.12 µM)

CC(CCc1cc(-c2ccccc2F)on1)(C(=O)NO)S(C)(=O)=O (racemic)
MIC [1]: 2 µg/mL (≈ 5.61 µM)
MIC [2]: 1 µg/mL (≈ 2.81 µM)
MIC [3]: 2 µg/mL (≈ 5.61 µM)
IC50 [4]: 8.31 nM
MIC [5]: 0.06 µg/mL (≈ 0.168 µM)

C[C@@](CCc1ccc(-c2ccccc2)cc1)(C(=O)NO)S(C)(=O)=O
MIC [1]: 1 µg/mL (≈ 2.88 µM)
MIC [3]: 1 µg/mL (≈ 2.88 µM)
logD [10]: 2.24

CC(CCc1cn(-c2ccccc2)nn1)(C(=O)NO)S(C)(=O)=O (racemic)
MIC [1]: 32 µg/mL (≈ 94.6 µM)
MIC [2]: 8 µg/mL (≈ 23.6 µM)
MIC [3]: 16 µg/mL (≈ 47.3 µM)
IC50 [4]: 3 nM
MIC [5]: 0.5 µg/mL (≈ 1.48 µM)

C[C@@](CCn1cc(-c2ccc(Cl)c(F)c2)nn1)(C(=O)NO)S(C)(=O)=O
MIC [1]: 2 µg/mL (≈ 5.12 µM)
MIC [2]: 2 µg/mL (≈ 5.12 µM)
MIC [3]: 2 µg/mL (≈ 5.12 µM)
IC50 [4]: 0.912 nM
MIC [5]: 0.06 µg/mL (≈ 0.154 µM)

COc1ccc(-c2cn(CC[C@](C)(C(=O)NO)S(C)(=O)=O)nn2)c(F)c1
fraction unbound [6]: 0.085
MIC [1]: 4 µg/mL (≈ 10.4 µM)
MIC [2]: 2 µg/mL (≈ 5.18 µM)
MIC90 [7]: 4 µg/mL (≈ 10.4 µM)
MIC [3]: 2 µg/mL (≈ 5.18 µM)
MIC90 [8]: > 32 µg/mL
MIC90 [9]: 16 µg/mL (≈ 41.4 µM)
IC50 [4]: 1.2 nM
logD [10]: 1.36
MIC [5]: 0.06 µg/mL (≈ 0.155 µM)
MIC90 [11]: > 32 µg/mL

COc1ccc(-c2cn(CC[C@](C)(C(=O)NO)S(C)(=O)=O)nn2)c(Cl)c1
MIC [1]: 8 µg/mL (≈ 19.9 µM)
MIC [2]: 8 µg/mL (≈ 19.9 µM)
MIC [3]: 8 µg/mL (≈ 19.9 µM)
IC50 [4]: 4.71 nM
MIC [5]: 0.125 µg/mL (≈ 0.31 µM)

CC(CCc1cc(-c2ccccc2)n[nH]1)(C(=O)NO)S(C)(=O)=O (racemic)
MIC [1]: > 64 µg/mL
MIC [2]: > 64 µg/mL
MIC [3]: > 64 µg/mL
IC50 [4]: > 100 nM
MIC [5]: 4 µg/mL (≈ 11.9 µM)

C[C@@](CCc1cc(-c2ccccc2)no1)(C(=O)NO)S(C)(=O)=O
fraction unbound [6]: 0.013
MIC [1]: 2 µg/mL (≈ 5.91 µM)
MIC [2]: 0.5 µg/mL (≈ 1.48 µM)
MIC90 [7]: 2 µg/mL (≈ 5.91 µM)
MIC [3]: 1 µg/mL (≈ 2.96 µM)
MIC90 [8]: > 32 µg/mL
MIC90 [9]: 1 µg/mL (≈ 2.96 µM)
IC50 [4]: 3.02 nM
logD [10]: 0.99
MIC [5]: < 0.06 µg/mL
MIC90 [11]: 4 µg/mL (≈ 11.8 µM)
